From ChEMBL document CHEMBL4732107, “Synthesis and anticancer activity evaluation of naphthalene-substituted triazole spirodienones” (Eur J Med Chem, 2021)
Calls of active or inactive are those of the source. The calls are words filed in the database; no cut-off is given here.

Legend:
[1] = target: Tyrosine-protein kinase JAK2 (Homo sapiens, UniProt O60674); assay: Inhibition of JAK2 (unknown origin)
Outline: (§1)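 Kinase inhibition was measured in two independent repeats, and IC50 is reported as their average with SD.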

Aurora kinase A = target: T1, Aurora kinase A (Homo sapiens, UniProt O14965); assay: Inhibition of AURKA (unknown origin); outline: as §1
T1 sequence (O14965 whole entry): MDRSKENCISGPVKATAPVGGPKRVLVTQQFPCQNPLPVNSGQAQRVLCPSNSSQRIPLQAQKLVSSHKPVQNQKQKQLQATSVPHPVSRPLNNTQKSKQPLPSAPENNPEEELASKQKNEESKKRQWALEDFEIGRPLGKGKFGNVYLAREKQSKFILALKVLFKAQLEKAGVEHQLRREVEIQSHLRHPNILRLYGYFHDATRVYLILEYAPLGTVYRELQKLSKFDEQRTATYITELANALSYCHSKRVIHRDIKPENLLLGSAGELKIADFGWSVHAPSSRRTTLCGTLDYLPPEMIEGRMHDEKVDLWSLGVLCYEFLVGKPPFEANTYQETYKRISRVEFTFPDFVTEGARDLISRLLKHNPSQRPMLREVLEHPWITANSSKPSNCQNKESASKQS

[2] = Acute toxicity in Kunming mouse assessed as body weight loss at 40 mg/kg, ip administered as single dose; format: organism-based; details: in vivo
Outline: (§2)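 Kunming mice in four groups (n = 8, half male, half female) got one intraperitoneal dose of 10, 20 or 40 mg/kg, or vehicle. Body weights were recorded daily after dosing. Eyes, skin and fur were checked for clinical signs. Mortality was recorded. Mice were dissected to look for ascites and to assess liver volume.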

MDA-MB-231 [3] = assay: Induction of apoptosis in human MDA-MB-231 cells assessed as necrotic cells at 1 uM measured after 24 hrs by annexin V-FITC/propidium iodide staining based flow cytometry (reference value: 4.74%); format: functional
[4] = Acute toxicity in Kunming mouse assessed as clinical change in skin at 40 mg/kg, ip administered as single dose; format: organism-based; details: in vivo; outline: as §2
MDA-MB-231 [5] = assay: Induction of apoptosis in human MDA-MB-231 cells assessed as late apoptotic cells at 0.1 uM measured after 24 hrs by annexin V-FITC/propidium iodide staining based flow cytometry (reference value: 2.84%); format: functional
4T1 [6] = assay: Antitumor activity against mouse 4T1 cells implanted in mouse assessed as reduction in tumor weight at 1 to 2 mg/kg, ip administered daily for 12 days; format: functional, organism-based; details: dose 1-2 mg/kg, time 12.0 day
Outline: (§3)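 Mice bearing orthotopic 4T1 tumors were randomized into 4 groups (n = 6) once tumors reached about 100 mm2. Groups received vehicle, test compound at 1 or 2 mg/kg, or doxorubicin at 1 mg/kg, given i.p. every day. Body weight and tumor volume were recorded daily. Tumors were excised and weighed at the end, and inhibition was calculated against the saline control.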

MDA-MB-231 [7] = assay: Induction of apoptosis in human MDA-MB-231 cells assessed as viable cells at 1 uM measured after 24 hrs by annexin V-FITC/propidium iodide staining based flow cytometry (reference value: 90.9%); format: functional; details: read-out: Activity
[8] = Toxicity in mouse implanted with mouse 4T1 cells assessed as increase in liver size at 2 mg/kg, ip administered daily for 12 days measured post last dose; format: organism-based; details: in vivo, 288 h, time 12 day
Outline: (§4)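 Orthotopic 4T1-bearing mice (n = 6 per group) were dosed i.p. daily with vehicle, compound at 1 or 2 mg/kg, or doxorubicin at 1 mg/kg. At the end of treatment, tumors and major organs (liver, spleen) were harvested and photographed. Sections were H&E stained and examined by microscope.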

[9] = Acute toxicity in Kunming mouse assessed as decrease in liver volume at 40 mg/kg, ip administered as single dose; format: organism-based; details: in vivo; outline: as §2
[10] = Toxicity in mouse implanted with mouse 4T1 cells assessed as change in body weight at 1 to 2 mg/kg, ip administered daily for 12 days measured daily during compound dosing; format: organism-based; details: in vivo, 288 h, dose 1-2 mg/kg, time 12 day; outline: as §3
4T1 [11] = assay: Antitumor activity against mouse 4T1 cells implanted in mouse assessed as tumor growth inhibition at 2 mg/kg, ip administered daily for 12 days relative to control; format: functional; details: 4T1, ip, 288 h, time 12 day, read-out: TGI
Outline: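 Orthotopic 4T1 tumor-bearing mice were randomized into four groups (n = 6) once tumors reached about 100 mm2. Groups received vehicle (saline), test compound at 1 or 2 mg/kg, or doxorubicin 1 mg/kg, all intraperitoneally every day. Tumor volume and body weight were measured daily. Inhibition ratio was computed against saline at study end, and tumors were weighed.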

HeLa = assay: Antiproliferative activity against human HeLa cells assessed as reduction in cell viability measured after 5 days by beckman coulter counting method; format: functional, cell-based; details: 120 h
[12] = Acute toxicity in ip dosed Kunming mouse administered as single dose; format: organism-based; details: in vivo; outline: as §2
[13] = target: Mitogen-activated protein kinase 10 (Homo sapiens, UniProt P53779); assay: Inhibition of MAPK10 (unknown origin); outline: as §1
[14] = Acute toxicity in Kunming mouse assessed as development of ascites at 40 mg/kg, ip administered as single dose; format: organism-based; details: in vivo; outline: as §2
4T1 [15] = assay: Antitumor activity against mouse 4T1 cells implanted in mouse assessed as tumor growth inhibition at 1 mg/kg, ip administered daily for 12 days relative to control; format: functional; details: 4T1, ip, 288 h, time 12 day, read-out: TGI; outline: as §3
MDA-MB-231 [16] = assay: Induction of apoptosis in human MDA-MB-231 cells assessed as viable cells at 0.1 uM measured after 24 hrs by annexin V-FITC/propidium iodide staining based flow cytometry (reference value: 90.9%); format: functional; details: read-out: Activity
[17] = Toxicity in mouse implanted with mouse 4T1 cells assessed as extramedullary hematopoiesis in spleen at 2 mg/kg, ip administered daily for 12 days measured post last dose by H and E staining based microscopic analysis; format: organism-based; details: in vivo, 288 h, time 12 day; outline: as §4
MDA-MB-231 [18] = assay: Cell cycle arrest in human MDA-MB-231 cells assessed as accumulation at S phase at 1 uM measured after 24 hrs by propidium iodide staining based flow cytometry (reference value: 19.84%); format: functional
MDA-MB-231 [19] = assay: Induction of apoptosis in human MDA-MB-231 cells assessed as early apoptotic cells at 0.1 uM measured after 24 hrs by annexin V-FITC/propidium iodide staining based flow cytometry (reference value: 1.49%); format: functional
[20] = Acute toxicity in Kunming mouse assessed as clinical change in eyes at 40 mg/kg, ip administered as single dose; format: organism-based; details: in vivo; outline: as §2
MDA-MB-231 [21] = assay: Induction of apoptosis in human MDA-MB-231 cells assessed as necrotic cells at 0.1 uM measured after 24 hrs by annexin V-FITC/propidium iodide staining based flow cytometry (reference value: 4.74%); format: functional
4T1 [22] = assay: Induction of apoptosis in mouse 4T1 cells implanted in mouse at 2 mg/kg, ip administered daily for 12 days measured post last dose by H and E staining based microscopic analysis; format: functional, organism-based; details: time 12.0 day; outline: as §4
MDA-MB-231 [23] = assay: Antiproliferative activity against human MDA-MB-231 cells assessed as reduction in cell viability measured after 5 days by beckman coulter counting method; format: functional, cell-based; details: MDA-MB-231, 120 h
MDA-MB-231 [24] = assay: Induction of apoptosis in human MDA-MB-231 cells assessed as late apoptotic cells at 1 uM measured after 24 hrs by annexin V-FITC/propidium iodide staining based flow cytometry (reference value: 2.84%); format: functional
[25] = Acute toxicity in Kunming mouse assessed as mortality at 10 to 40 mg/kg, ip administered as single dose; format: organism-based; details: in vivo, dose 10-40 mg/kg; outline: as §2

Tyrosine-protein kinase JAK2, sequence (O60674 whole entry): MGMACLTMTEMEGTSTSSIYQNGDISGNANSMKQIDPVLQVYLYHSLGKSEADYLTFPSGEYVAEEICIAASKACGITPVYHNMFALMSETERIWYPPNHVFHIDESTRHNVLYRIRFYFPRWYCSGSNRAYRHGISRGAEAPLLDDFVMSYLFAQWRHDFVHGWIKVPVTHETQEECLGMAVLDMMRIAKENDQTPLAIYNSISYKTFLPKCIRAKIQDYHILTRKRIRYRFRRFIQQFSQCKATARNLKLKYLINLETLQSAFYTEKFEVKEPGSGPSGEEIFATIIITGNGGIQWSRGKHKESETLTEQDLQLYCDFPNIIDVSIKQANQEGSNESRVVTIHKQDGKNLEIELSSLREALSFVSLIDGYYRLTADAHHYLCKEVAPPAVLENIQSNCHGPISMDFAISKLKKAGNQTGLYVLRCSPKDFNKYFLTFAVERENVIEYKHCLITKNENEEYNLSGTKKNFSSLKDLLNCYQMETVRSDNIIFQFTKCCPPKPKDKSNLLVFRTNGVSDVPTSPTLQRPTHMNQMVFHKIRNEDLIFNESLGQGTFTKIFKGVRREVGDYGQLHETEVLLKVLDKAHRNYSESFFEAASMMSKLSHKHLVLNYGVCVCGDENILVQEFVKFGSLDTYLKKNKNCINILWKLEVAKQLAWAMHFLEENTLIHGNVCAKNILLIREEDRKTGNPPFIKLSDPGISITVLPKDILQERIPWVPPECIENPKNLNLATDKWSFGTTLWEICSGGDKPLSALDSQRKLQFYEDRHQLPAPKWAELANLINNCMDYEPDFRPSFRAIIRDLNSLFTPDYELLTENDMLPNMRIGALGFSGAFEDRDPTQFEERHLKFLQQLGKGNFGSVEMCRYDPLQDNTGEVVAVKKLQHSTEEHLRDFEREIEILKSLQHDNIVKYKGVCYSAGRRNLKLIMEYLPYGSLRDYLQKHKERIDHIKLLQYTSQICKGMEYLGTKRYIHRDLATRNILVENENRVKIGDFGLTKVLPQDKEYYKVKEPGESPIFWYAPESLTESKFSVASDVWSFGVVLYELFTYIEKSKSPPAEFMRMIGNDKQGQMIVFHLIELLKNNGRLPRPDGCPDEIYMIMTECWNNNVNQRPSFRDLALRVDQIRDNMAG
Mitogen-activated protein kinase 10, sequence (P53779 whole entry): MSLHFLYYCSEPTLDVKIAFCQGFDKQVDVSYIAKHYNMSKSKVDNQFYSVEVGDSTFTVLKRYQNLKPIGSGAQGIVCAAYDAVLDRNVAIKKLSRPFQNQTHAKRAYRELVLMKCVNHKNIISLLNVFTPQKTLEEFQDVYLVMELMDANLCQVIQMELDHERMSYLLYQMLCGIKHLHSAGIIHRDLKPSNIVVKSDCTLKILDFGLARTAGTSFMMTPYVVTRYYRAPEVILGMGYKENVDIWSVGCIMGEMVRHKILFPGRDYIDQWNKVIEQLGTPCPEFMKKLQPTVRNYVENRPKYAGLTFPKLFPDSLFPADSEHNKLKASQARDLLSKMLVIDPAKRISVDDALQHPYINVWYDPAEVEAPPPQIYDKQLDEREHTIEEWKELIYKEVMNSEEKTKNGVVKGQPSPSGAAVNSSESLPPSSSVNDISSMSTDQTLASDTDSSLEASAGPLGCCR

O=C1C=CC2(C=C1)OCC(=O)N2c1nc(-c2cccc3ccccc23)nn1-c1ccccc1
IC50 [1]: 59 µM
IC50 (Aurora kinase A): > 100 µM
Activity [2]: Toxic
Activity (MDA-MB-231 [3]): 13.1%
Activity [4]: Non-Toxic
Activity (MDA-MB-231 [5]): 2.69%
Activity (4T1 [6]): Active
viability at 1 µM (MDA-MB-231 [7]): 35.7%
Activity [8]: Toxic
Activity [9]: Toxic
Activity [10]: Non-Toxic
inhibition in vivo at 2 mg/kg (4T1 [11]): 38.8%
IC50 (HeLa): 0.07 µM
MTD [12]: > 40 mg/kg
IC50 [13]: > 100 µM
Activity [14]: Toxic
inhibition in vivo at 1 mg/kg (4T1 [15]): 18.2%
viability at 0.1 µM (MDA-MB-231 [16]): 90.8%
Activity [17]: Toxic
Activity (MDA-MB-231 [18]): 36.99%
Activity (MDA-MB-231 [19]): 1.32%
Activity [20]: Non-Toxic
Activity (MDA-MB-231 [21]): 5.16%
Activity (4T1 [22]): Active
IC50 (MDA-MB-231 [23]): 0.05 µM
Activity (MDA-MB-231 [24]): 29%
Activity [25]: Non-Toxic
